# GASC1 inh: inhibitors of human demethylase GASC-1 KDM4C; Q9H3R0; GST-KDM4C 2-372, H3K9me3 peptide, LANCE TR-FRET; inhibition, % at 12.5 µM; 96,000 compounds, 0.15% hits; AID 720574;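 active = mean replicate inhibition above about 25%, with at least 55% of replicates also reaching it, limit read from the data, passing the limit was not always enough; inconclusive = only one of those two conditions met; inactive = neither condition met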
# Target sequence (Q9H3R0 2-372 limits assumed): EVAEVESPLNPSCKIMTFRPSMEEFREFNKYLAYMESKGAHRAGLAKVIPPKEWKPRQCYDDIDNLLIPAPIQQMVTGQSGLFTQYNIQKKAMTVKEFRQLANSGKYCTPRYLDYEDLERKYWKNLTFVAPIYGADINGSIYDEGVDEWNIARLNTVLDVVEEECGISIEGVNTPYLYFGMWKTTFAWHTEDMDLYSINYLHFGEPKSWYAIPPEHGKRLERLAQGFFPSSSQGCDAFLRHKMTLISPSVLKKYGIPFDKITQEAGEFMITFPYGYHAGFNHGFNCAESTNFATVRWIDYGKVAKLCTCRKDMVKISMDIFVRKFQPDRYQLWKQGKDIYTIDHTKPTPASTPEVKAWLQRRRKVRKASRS
#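 reagent = H3K9me3 peptide substrate, Fe(II), 2-oxoglutarate | system = GST-tagged GASC-1 (JMJD2C) catalytic fragment, aa 2-372 | amount = enzyme final amount 10 nM | read-out = Fall in 671/618 emission ratio as inhibition | medium = HEPES buffer, pH 7.5, plus ascorbate | schedule = 30 min reaction, 60 min detection, RT | measured by = LANCE TR-FRET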
# T cruzi growth-1: blocks T. cruzi growth in NIH3T3 culture; T. cruzi beta-gal in NIH3T3, GalScreen luminescence, 90 h; inhibition, % at 8.34 µM; 77,000 compounds, 5.9% hits;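 active = mean inhibition above about 93%, with at least 55% of replicates each passing it, limit read from the data, passing the limit was not always enough; inconclusive = only one of those two conditions holds; inactive = neither condition holds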
# IDH1 R132H inh: inhibitors of human IDH1 R132H | O75874 | IDH1 R132H reductase, diaphorase/resazurin fluorescence, 60 min | inhibition, % at 10 µM | 70,000 compounds, 0.18% hits; in the data active = inhibition above about 34%; inconclusive = no clear call, values can overlap the other calls; inactive = below about 11%
# T cruzi growth-2: Trypanosoma cruzi proliferation inhibition; shares compounds with T cruzi growth-1; T. cruzi beta-gal in NIH3T3, GalScreen luminescence, 90 h; inhibition, % at 8.35 µM; 5,600 compounds, 72% hits;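 active = mean replicate inhibition above about 95% and at least 55% of replicates individually reaching it, limit read from the data; inconclusive = only one of the two criteria is met; inactive = neither criterion is met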
# T cruzi growth-3: Trypanosoma cruzi proliferation inhibition; T. cruzi beta-gal in NIH3T3, GalScreen luminescence, 90 h; 5,600 compounds, 21% hits; shares compounds with T cruzi growth-1; inhibition, % at 2.09 µM;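 active = mean inhibition above about 95%, with at least 55% of replicates also reaching it, limit read from the data; inconclusive = meets just one of the two conditions; inactive = meets neither condition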
# NIH3T3 tox: NIH/3T3 (mouse) viability loss; NIH/3T3 viability, CellTiter-Glo ATP luminescence, 90 h; 5,600 compounds, 14% hits; shares compounds with T cruzi growth-1; cytotoxicity (signal decrease), % at 8.35 µM;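 active = mean signal decrease across replicates above about 35% based on untreated-well scatter, with enough replicates individually passing, limit read from the data; inconclusive = no rule stated though some were filed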
# NIH3T3 tox 2: kills mouse NIH/3T3 fibroblasts | 5,600 compounds, 56% hits | inhibition, % at 24.9 µM | NIH/3T3 viability, CellTiter-Glo ATP luminescence, 90 h | shares compounds with T cruzi growth-1 | AID 651744;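 active = mean loss of cell viability signal at or above a set limit, and enough replicates individually reaching it; inconclusive = meets only the mean limit or only the replicate share; inactive = meets neither condition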
# Numbers stand for hits; – = inactive; ? = inconclusive; · = no result given; + = active, no number. Only a selection was taken, and hits are over-represented in it overall.
SMILES,GASC1 inh,T cruzi growth-1,IDH1 R132H inh,T cruzi growth-2,T cruzi growth-3,NIH3T3 tox,NIH3T3 tox 2
COc1ccc(NC(=O)N(C)C[C@H]2Oc3ccc(NC(=O)C4CC4)cc3CC(=O)N([C@@H](C)CO)C[C@H]2C)cc1,–,–,–,·,·,·,·
CCC(=O)Nc1ccc2c(c1)OC[C@@H](C)N(C(=O)c1ccccc1F)C[C@@H](C)[C@H](OC)CN(C)C2=O,–,–,–,·,·,·,·
C/C=C/c1cnc2c(c1)C(=O)N([C@H](C)CO)C[C@@H](C)[C@H](CN(C)C(=O)Nc1ccccc1F)O2,–,–,–,·,·,·,·
C[C@H](CO)N1C[C@H](C)[C@@H](CN(C)C(=O)Nc2ccccc2F)Oc2ncc(/C=C/c3ccccc3)cc2C1=O,–,118,–,112,–,–,–
COc1cccc(-c2ccc3c(c2)[C@H]2[C@H](CCN2C(=O)c2ccc4c(c2)OCO4)[C@@H](CO)N3C)c1,–,–,·,·,·,·,·
C[C@H](CO)N1C[C@H](C)[C@H](CN(C)Cc2cccc(F)c2)Oc2cc(-c3ccccc3)ccc2S1(=O)=O,–,120.5,·,108.4,–,–,103.5
O=C(C[C@H]1CC[C@@H]2[C@H](COC[C@H](O)CN2CCC(F)(F)F)O1)NCc1ccc(Oc2ccccc2)cc1,–,–,·,·,·,·,·
COCC(=O)N[C@H]1CC[C@H](CC(=O)N2CCCCC2)O[C@H]1CO,–,–,–,·,·,·,·
CNC[C@H]1Oc2ccc(NS(=O)(=O)c3cn(C)cn3)cc2CC(=O)N([C@H](C)CO)C[C@@H]1C,–,–,–,·,·,·,·
C[C@H]1CCCCO[C@H](CN(C)C(=O)Cc2ccccc2)[C@@H](C)CN([C@@H](C)CO)C(=O)c2cc(NC(=O)Nc3ccc(F)cc3)ccc2O1,–,101,–,106,–,–,–
Cc1noc(C)c1S(=O)(=O)N(C)C[C@@H]1Oc2ccc(NC(=O)Nc3ccc(C(F)(F)F)cc3)cc2CC(=O)N([C@@H](C)CO)C[C@@H]1C,–,–,·,·,·,·,·
CC(C)CC#Cc1ccc2c(c1)O[C@H](CN(C)Cc1ccc(F)cc1)[C@H](C)CN([C@H](C)CO)S2(=O)=O,·,–,–,·,·,·,·
O=C(C[C@H]1CC[C@H]2[C@@H](COC[C@H](O)CN2C(=O)Nc2ccc(Cl)c(Cl)c2)O1)NCc1ccncc1,–,153,·,110,–,–,–
COc1cc(CC2COC(=O)C2(O)Cc2ccc(O)c(OC)c2)ccc1O (centres undefined),·,·,–,·,·,·,·
C[C@@H]1CN([C@@H](C)CO)C(=O)c2cc(NS(=O)(=O)c3ccc(F)cc3)ccc2O[C@H]1CN(C)Cc1ccc(C(=O)O)cc1,–,–,·,·,·,·,·
O=C(C1CCOCC1)N1CC[C@@H]2[C@@H](CO)Nc3ccc(Br)cc3[C@@H]21,–,–,·,·,·,·,·
C[C@@H]1CN([C@H](C)CO)C(=O)c2cc(NS(=O)(=O)c3ccc(Cl)cc3)ccc2O[C@@H](C)CCCCO[C@H]1CN(C)S(=O)(=O)c1cccs1,–,–,·,·,·,·,·
COCC#Cc1ccc([C@H]2[C@H](CO)N3CCCCN(Cc4cccnc4)C[C@@H]23)cc1,–,102,·,101,–,–,–
CCCNC(=O)N(C)C[C@@H]1Oc2ncc(/C=C/c3ccccc3)cc2C(=O)N([C@@H](C)CO)C[C@H]1C,–,103,–,98,–,–,–
COCC#Cc1ccc([C@H]2[C@H](CO)N3CCCCN(S(=O)(=O)c4ccccc4C)C[C@@H]23)cc1,–,–,·,·,·,·,·
C[C@H](NC(=O)[C@H]1[C@H](CO)[C@H]2Cn3c(cccc3=O)[C@@H]1N2Cc1ccncc1)c1ccccc1,–,–,·,·,·,·,·
CC(C)CC#Cc1ccc([C@H]2[C@@H](CO)N3CCCCN(S(=O)(=O)c4ccc(F)cc4)C[C@H]23)cc1,26,–,·,·,·,·,·
Cc1noc(C)c1S(=O)(=O)N(C)C[C@H]1Oc2ccc(NS(=O)(=O)c3ccc(Cl)cc3)cc2CC(=O)N([C@H](C)CO)C[C@@H]1C,–,–,–,·,·,·,·
Cc1cccc(S(=O)(=O)N2C[C@@H]3[C@H](c4ccccc42)[C@@H](CO)N3CC2CCCC2)c1,–,–,·,·,·,·,·
CN(C)C(=O)c1ccc(-c2ccc3c(c2)[C@@H]2[C@@H](CCN2C(=O)c2ccccc2F)[C@@H](CO)N3)cc1,–,–,·,·,·,·,·
SMILES,GASC1 inh,T cruzi growth-1,IDH1 R132H inh,T cruzi growth-2,T cruzi growth-3,NIH3T3 tox,NIH3T3 tox 2
C[C@@H]1CN([C@H](C)CO)C(=O)Cc2cc(NC(=O)C3CCCCC3)ccc2O[C@@H]1CN(C)Cc1ccc(-c2ccccc2)cc1,–,–,–,·,·,·,·
Cc1ccc(S(=O)(=O)N(C)C[C@H]2OCCCC[C@@H](C)Oc3ccc(NC(=O)C4CCCCC4)cc3C(=O)N([C@@H](C)CO)C[C@H]2C)cc1,–,–,·,·,·,·,·
C[C@H](CO)N1C[C@H](C)[C@H](CN(C)C(=O)Nc2ccnc(N3CCOCC3)c2)OCc2ccccc2-c2c(n(C)c3ccccc23)C1=O,–,·,·,·,·,·,·
Cc1ccc(S(=O)(=O)N(C)C[C@@H]2OCCCC[C@@H](C)Oc3ccc(NC(=O)C4CCCCC4)cc3C(=O)N([C@H](C)CO)C[C@@H]2C)cc1,–,–,·,·,·,·,·
O=C(Cn1nc(-c2cccc([N+](=O)[O-])c2)c2ccccc2c1=O)Nc1ccc(F)cc1,·,·,–,·,·,·,·
Cc1ccc(-c2cnc3c(c2)C(=O)N([C@@H](C)CO)C[C@H](C)[C@H](CN(C)Cc2ccccc2F)O3)cc1,–,100,–,107,–,–,44
C[C@H](CO)N1C[C@H](C)[C@H](CN(C)C(=O)Nc2ccnc(N3CCOCC3)c2)OCc2ccccc2-c2ccccc2C1=O,–,110,·,?,–,–,–
CO[C@@H]1CN(C)C(=O)c2ccc(NC(C)=O)cc2OC[C@@H](C)N(Cc2cncnc2)C[C@H]1C,–,–,–,·,·,·,·
CC(=O)N1[C@@H]2c3ccc(C4=CCCCC4)c(=O)n3C[C@H]1[C@H](CO)[C@H]2C(=O)N[C@@H](C)c1ccccc1,–,+,·,–,–,–,–
COc1ccc([N+](=O)[O-])cc1N(CC(=O)Nc1cccc(Br)c1)S(C)(=O)=O,·,·,–,·,·,·,·
COc1ccc(-c2ccc([C@H]3[C@@H](CO)N4C(=O)CN(C(=O)Cc5ccccn5)C[C@@H]34)cc2)cc1,–,·,·,·,·,·,·
C[C@@H]1CN([C@H](C)CO)C(=O)c2cc(NC(=O)Nc3cccc4ccccc34)ccc2O[C@H]1CN(C)Cc1ccc(C(F)(F)F)cc1,–,106,–,105,–,–,?

# Assay outcomes deposited in PubChem BioAssay by Broad Institute.
